Laboratory results taken from ChEMBL document CHEMBL4725346, “Syntheses and Evaluation of New Bisacridine Derivatives for Dual Binding of G-Quadruplex and i-Motif in Regulating Oncogene c-myc Expression” (J Med Chem, 2020).
Activity calls are given as the source filed them. The calls are words filed in the database; no cut-off is given here.

Key:
[1] = Stabilization of c-myc promoter i-motif DNA Py33 (unknown origin) assessed as reduction in appearance of random coil confirmation at pH 5.5 by CD spectroscopy
Method in brief: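 Py33 at 1 µM in 1× BPES pH 5.5 (pH 6.8 random-coil reference), with or without ligand. Annealed at 95 °C for 5 min, cooled, kept at 4 °C overnight. CD spectra in a 4 mm cuvette over 230–350 nm, three scans averaged, buffer-corrected; peaks followed at 288 and 260 nm.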

[2] = Stabilization of c-myc promoter i-motif DNA Py33 (unknown origin) by 1H NMR spectra analysis
Method in brief: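 1D ¹H NMR titration with water suppression at 25 °C on a 600 MHz spectrometer. DNA at 0.5 mM in 10% D₂O/90% H₂O: Pu27 in 10 mM Tris-HCl pH 7.4, Py33 in 1× BPES pH 6.4. Annealed at 95 °C for 5 min before titration; ligand stock in d₆-DMSO.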

[3] = Binding affinity to c-myc promoter i-motif DNA Py33 (unknown origin) at 20 uM by isothermal titration calorimetry
Method in brief: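 ITC at 20 °C on degassed solutions. Cell held preformed DNA ([…]). Syringe held ligand in the same buffer (50 μM for Pu27, 20 μM for Py33). 28 injections of 10 μL at 4 min intervals. Heats of dilution from ligand-into-buffer runs subtracted before model fitting.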

U2OS = experiment: Antiproliferative activity against human U2OS cells after 48 hrs by MTT assay; type: functional, cell-based
Method in brief: (§1)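 Cells seeded at 5.0×10^3 per well, pre-incubated 12 h at 37 °C, 5% CO2, then exposed to compounds for 48 h; DMSO-only control. MTT (2.5 mg/mL) added for 4 h, formazan dissolved in DMSO, absorbance at 570 nm. Each dose tested in triplicate; IC50 from percentage survival relative to negative control.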

SiHa [4] = experiment: Antiproliferative activity against human SiHa cells after 48 hrs by MTT assay; type: functional, cell-based; method in brief: as §1
Quadruplex DNA [5] = experiment: Binding affinity to c-myc mutated promoter G-quadruplex/i-motif (unknown origin) expressed in human SiHa cells assessed as reduction in c-myc transcription by measuring decrease in ratio of renilla/firefly luciferase activity at 0.025 to 0.1 uM after 48 hrs by dual-luciferase reporter assay; type: cell-based; conditions: dose microM 0.025-0.1, time 48.0 hrs
Method in brief: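 SiHa cells transfected with 200 ng psiCHECK2 plasmid carrying wild-type, mutant or deleted c-myc promoter. Compounds added 8 h after transfection, then incubated 48 h at 37 °C. Cells washed with ice-cold PBS; Renilla/firefly activity ratio read by dual-luciferase assay.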

Quadruplex DNA [6] = experiment: Binding affinity to c-myc promoter G-quadruplex/i-motif in human SiHa cells assessed as reduction in c-myc mRNA level at 2.5 uM incubated for 24 hrs by qRT-PCR analysis; type: cell-based; parameters: scale not given: the % may be the effect or the level left
Method in brief: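 SiHa cells at 0, 0.625, 1.25 and 2.5 μM for 24 h; DMSO control. Total RNA extracted with TRIzol. 1.5 μg RNA reverse-transcribed with oligo dT18 and M-MLV (42 °C 60 min). PCR of 30 cycles (95/58/72 °C), products run on 1.2% agarose. β-actin as internal control; three repeats.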

Quadruplex DNA [7] = experiment: Binding affinity to c-myc promoter G-quadruplex/i-motif in human Raji cells assessed as reduction in c-myc mRNA transcription incubated for 24 hrs; type: cell-based; conditions: dose microM 0.16-2.5, time 24.0 hrs
Quadruplex DNA [8] = experiment: Binding affinity to c-myc promoter G-quadruplex/i-motif in human SiHa cells assessed as reduction in c-myc expression incubated for 24 hrs by Western blot analysis; type: cell-based
Method in brief: (§2)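 SiHa cells treated 24 h at 0, 0.625, 1.25 and 2.5 μM, then lysed in buffer with 1 mM PMSF. Protein measured by BCA, equal loads run on 8% gel and blotted to PVDF. Probed with anti-c-MYC and anti-β-actin (loading control), HRP anti-rabbit secondary, chemiluminescence read-out.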

Quadruplex DNA [9] = experiment: Binding affinity to c-myc promoter G-quadruplex/i-motif in human SiHa cells assessed as reduction in c-myc expression at 1.25 uM incubated for 24 hrs by Western blot analysis; type: cell-based; parameters: scale not given: the % may be the effect or the level left; method in brief: as §2
SiHa [10] = experiment: Induction of cell cycle arrest in human SiHa cells assessed as accumulation of cells at G2/M phase at 0.60 uM after 24 hrs by propidium iodide staining based flow cytometry (reference value: 29.71%); type: functional; conditions: dose 0.6 µM
SiHa [11] = experiment: Induction of apoptosis in human SiHa cells assessed as late apoptotic cells at 0.6 uM after 24 hrs by annexin V/FITC-propidium iodide staining-based flow cytometric method ( Rvb = 0.4%); type: functional
SiHa [12] = experiment: Induction of apoptosis in human SiHa cells assessed as necrotic cells at 0.6 uM after 24 hrs by annexin V/FITC-propidium iodide staining-based flow cytometric method ( Rvb = 0.1%); type: functional
SiHa [13] = experiment: Induction of apoptosis in human SiHa cells assessed as early apoptotic cells at 1.2 uM after 24 hrs by annexin V/FITC-propidium iodide staining-based flow cytometric method ( Rvb = 0.3%); type: functional
SiHa [14] = experiment: Induction of apoptosis in human SiHa cells assessed as early apoptotic cells at 2.4 uM after 24 hrs by annexin V/FITC-propidium iodide staining-based flow cytometric method ( Rvb = 0.3%); type: functional
SiHa [15] = experiment: Induction of apoptosis in human SiHa cells assessed as late apoptotic cells at 2.4 uM after 24 hrs by annexin V/FITC-propidium iodide staining-based flow cytometric method ( Rvb = 0.4%); type: functional
SiHa [16] = experiment: Induction of apoptosis in human SiHa cells assessed as increase in cleaved caspase-9 level incubated for 24 hrs by Western blot analysis; type: functional, cell-based; conditions: dose microM 0.6-2.4, time 24.0 hrs
Raji = experiment: Antiproliferative activity against human Raji cells after 48 hrs by MTT assay; type: functional, cell-based
CA46 = experiment: Induction of apoptosis in human CA46 cells at 0.6 to 2.4 uM after 24 hrs by propidium iodide staining based flow cytometry; type: functional, cell-based; conditions: dose microM 0.6-2.4, time 24.0 hrs
[17] = Toxicity in BALB/c nude mouse xenografted with human SiHa cells assessed as effect on heart weight at 15 mg/kg, ip administered once per 2 days for 18 days; type: organism-based; conditions: in vivo, 432 h, time 18 day
Method in brief: (§3)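 SiHa tumour fragments passaged from donor mice implanted in the underarm of female BALB/c nude mice (six per group). Compound given at 15 mg/kg ip once every two days for 18 days, with saline and cisplatin 0.2 mg/kg control groups. Body weight recorded every two days; at day 18 mice were sacrificed and organs weighed.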

[18] = Toxicity in BALB/c nude mouse xenografted with human SiHa cells assessed as effect on kidney weight at 15 mg/kg, ip administered once per 2 days for 18 days; type: organism-based; conditions: in vivo, 432 h, time 18 day; method in brief: as §3
Quadruplex DNA [19] = experiment: Binding affinity to 5'-biotin labeled c-myc promoter G-quadruplex DNA Pu27 (unknown origin) by UV titration method; type: nucleic-acid assay

Cc1ccc2nc3ccc(C)cc3c(NCCCNCCNCCCNc3c4cc(C)ccc4nc4ccc(C)cc34)c2c1
Activity [1]: Active
Activity [2]: Active
Kd [3]: 650 nM
IC50 (U2OS): 310 nM
IC50 (SiHa [4]): 1220 nM
Activity (Quadruplex DNA [5]): inactive
Activity (Quadruplex DNA [6]): < 76.9%
Activity (Quadruplex DNA [7]): Dose-dependent effect
Activity (Quadruplex DNA [8]): Dose-dependent effect
Activity (Quadruplex DNA [9]): < 39.8%
Activity (SiHa [10]): 56.91%
Activity (SiHa [11]): 3.8%
Activity (SiHa [12]): 0.5%
Activity (SiHa [13]): 43.2%
Activity (SiHa [14]): 55.4%
Activity (SiHa [15]): 27.5%
Activity (SiHa [16]): Dose-dependent effect
Activity (Raji): Active
Activity (CA46): inactive
Activity [17]: Non-Toxic
Activity [18]: Non-Toxic
Activity (Quadruplex DNA [19]): Active
